ChEMBL document CHEMBL1123812, “Pyrroloisoquinoline antidepressants. 2. In-depth exploration of structure-activity relationships” (J Med Chem, 1987)

Experiments:
Mus musculus [1] = species on record: Mus musculus; assay: Antagonism of tetrabenazine (TBZ)-induced depression in mice measured for ptosis; format: functional; conditions: Mus musculus; read-out: ED50
How it was run: (§1)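 Nonfasted male Swiss Webster mice, 18–24 g, ten per dose level and in saline controls. Test compound given ip 30 min before tetrabenazine 32 mg/kg ip; dose expressed as free base. Motor activity and ptosis scored. Control response ≤90% corrected by Abbott's formula.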

[2] = target: Norepinephrine transporter (Rattus norvegicus, UniProt Q9WTR4); assay: Inhibition of uptake of tritiated norepinephrine (NE) in rat synaptosomes; format: subcellular, Brain
Sequence of Norepinephrine transporter (Q9WTR4 whole entry): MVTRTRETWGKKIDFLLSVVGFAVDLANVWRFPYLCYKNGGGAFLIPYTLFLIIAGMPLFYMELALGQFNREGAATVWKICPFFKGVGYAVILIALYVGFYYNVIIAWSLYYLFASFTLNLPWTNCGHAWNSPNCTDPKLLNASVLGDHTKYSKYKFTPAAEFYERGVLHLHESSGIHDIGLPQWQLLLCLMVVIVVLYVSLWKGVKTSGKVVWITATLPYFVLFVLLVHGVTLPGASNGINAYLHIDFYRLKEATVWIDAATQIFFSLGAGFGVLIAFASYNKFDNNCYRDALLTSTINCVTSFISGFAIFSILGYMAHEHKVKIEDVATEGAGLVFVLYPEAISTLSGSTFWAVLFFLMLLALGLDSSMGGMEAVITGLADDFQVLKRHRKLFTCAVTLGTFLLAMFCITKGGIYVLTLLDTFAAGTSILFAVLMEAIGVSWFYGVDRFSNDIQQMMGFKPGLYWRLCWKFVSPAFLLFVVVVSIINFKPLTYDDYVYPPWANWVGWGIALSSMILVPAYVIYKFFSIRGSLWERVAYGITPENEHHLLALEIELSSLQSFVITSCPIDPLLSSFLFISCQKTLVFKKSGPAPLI

[3] = target: D(1A) dopamine receptor (Rattus norvegicus) (UniProt P18901); assay: Binding affinity towards Dopamine receptor D1 at 1.0 uM concentration
Sequence of D(1A) dopamine receptor (Rattus norvegicus) (P18901 whole entry): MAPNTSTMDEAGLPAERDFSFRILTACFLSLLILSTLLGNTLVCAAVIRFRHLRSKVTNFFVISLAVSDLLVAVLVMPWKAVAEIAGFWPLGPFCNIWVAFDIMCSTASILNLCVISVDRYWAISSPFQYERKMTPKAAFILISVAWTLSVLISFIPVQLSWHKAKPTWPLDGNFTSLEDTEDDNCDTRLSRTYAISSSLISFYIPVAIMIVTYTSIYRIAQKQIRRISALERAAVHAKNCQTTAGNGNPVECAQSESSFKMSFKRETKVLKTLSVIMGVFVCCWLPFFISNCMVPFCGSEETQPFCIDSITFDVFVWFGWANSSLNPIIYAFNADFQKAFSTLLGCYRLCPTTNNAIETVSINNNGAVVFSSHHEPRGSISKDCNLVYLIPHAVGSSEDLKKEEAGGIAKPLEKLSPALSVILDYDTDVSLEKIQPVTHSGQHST
How it was run: (§2)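 Rat brain crude synaptic membranes in 20 mM NaHEPES pH 7.5. Ligands: α1 cortex […] 0.4 nM, nonspecific with (-)-NE 100 μM, 30 min at 25 °C. […] D2 striatum [3H]spiperone 0.05 nM with (+)-butaclamol 1 μM, 45 min at 37 °C. S1 cortex [3H]5-HT 1 nM plus glutathione and MgCl2, with 5-HT 10 μM, 20 min at 37 °C. […] Samples filtered on GF/B and counted.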

Mus musculus [4] = species on record: Mus musculus; assay: Gross behavioral effects ascertained in mice; W indicates weak stimulant or depressant activity of little significance.; format: functional, organism-based
How it was run: (§3)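 Male Swiss Webster mice, 18–24 g, three per dose, given ip doses of 1, 3, 10, 30, 100 and 300 mg/kg. Observed for gross behavior and held for 4 days. Scored as weak (W), stimulant (S), depressant (D) or convulsant (C).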

Mus musculus [5] = species on record: Mus musculus; assay: Antagonism of tetrabenazine (TBZ)-induced depression measured in mice by motor activity; format: functional; conditions: Mus musculus; read-out: ED50; how it was run: as §1
[6] = target: Sodium-dependent dopamine transporter (Rattus norvegicus, UniProt P23977); assay: Inhibition of the uptake of tritiated dopamine (DA) in rat synaptosomes; format: subcellular, Brain
Sequence of Sodium-dependent dopamine transporter (P23977 whole entry): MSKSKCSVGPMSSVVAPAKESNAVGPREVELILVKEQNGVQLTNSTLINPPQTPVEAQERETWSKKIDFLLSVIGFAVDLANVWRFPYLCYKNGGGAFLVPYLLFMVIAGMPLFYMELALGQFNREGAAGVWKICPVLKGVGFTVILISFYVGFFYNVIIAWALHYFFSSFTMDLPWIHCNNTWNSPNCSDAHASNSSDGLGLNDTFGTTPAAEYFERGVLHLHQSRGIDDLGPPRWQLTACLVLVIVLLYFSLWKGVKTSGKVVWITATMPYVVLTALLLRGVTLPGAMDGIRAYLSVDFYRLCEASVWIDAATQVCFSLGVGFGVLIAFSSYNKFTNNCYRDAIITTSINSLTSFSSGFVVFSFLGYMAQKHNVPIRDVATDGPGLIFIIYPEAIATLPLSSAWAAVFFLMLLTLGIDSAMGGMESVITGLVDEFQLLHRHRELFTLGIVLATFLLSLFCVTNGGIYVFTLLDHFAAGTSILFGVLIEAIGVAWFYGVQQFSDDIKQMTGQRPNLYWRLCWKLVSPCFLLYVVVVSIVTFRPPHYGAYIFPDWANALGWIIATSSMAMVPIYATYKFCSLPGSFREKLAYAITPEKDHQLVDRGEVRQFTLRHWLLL

[7] = target: Adrenergic receptor alpha-1 (Rattus norvegicus) (UniProt P15823+P23944+P43140); assay: Binding affinity towards alpha-1 adrenergic receptor at 1.0 uM concentration; format: protein assay; how it was run: as §2
[8] = target: D(2) dopamine receptor (Rattus norvegicus) (UniProt P61169); assay: Binding affinity towards dopamine receptor D2 at 1.0 uM concentration; how it was run: as §2
Sequence of D(2) dopamine receptor (Rattus norvegicus) (P61169 whole entry): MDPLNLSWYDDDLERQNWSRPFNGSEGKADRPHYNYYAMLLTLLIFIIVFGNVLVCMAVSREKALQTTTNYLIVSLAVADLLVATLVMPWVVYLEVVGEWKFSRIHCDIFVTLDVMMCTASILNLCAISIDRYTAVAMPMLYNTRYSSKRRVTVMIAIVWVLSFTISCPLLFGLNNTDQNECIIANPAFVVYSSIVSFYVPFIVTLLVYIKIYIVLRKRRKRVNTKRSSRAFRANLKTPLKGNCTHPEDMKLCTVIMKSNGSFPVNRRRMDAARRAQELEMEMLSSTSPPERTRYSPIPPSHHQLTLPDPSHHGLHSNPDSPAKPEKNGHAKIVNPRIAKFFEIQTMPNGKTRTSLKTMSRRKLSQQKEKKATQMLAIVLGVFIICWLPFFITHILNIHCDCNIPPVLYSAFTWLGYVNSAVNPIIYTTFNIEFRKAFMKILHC

[9] = target: Adrenergic receptor alpha-2 (Rattus norvegicus) (UniProt P22086+P19328+P22909); assay: Binding affinity towards alpha-2 adrenergic receptor at 1.0 uM concentration; format: protein assay
[10] = target: Muscarinic acetylcholine receptor (Rattus norvegicus) (UniProt P08482+P08483+P08485+P08911+P10980); assay: Binding affinity towards Muscarinic acetylcholine receptor at 1.0 uM concentration; format: protein assay
[11] = target: Norepinephrine transporter (Rattus norvegicus) (UniProt Q9WTR4); assay: Ability to inhibit the uptake of [3H]norepinephrine (NE) 0.1 uM concentration at rat brain synaptosomes; format: functional, subcellular
Sequence of Norepinephrine transporter (Rattus norvegicus) (Q9WTR4 as listed by the source): as the sequence (Q9WTR4 whole entry) above
How it was run: (§4)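 Male Wistar rat brain synaptosomes (P2 fraction): hypothalamus for NE, striatum for DA, cerebral cortex for 5-HT. Buffer is Tris- or HEPES-buffered salt medium with glucose, ascorbate and nialamide, pH 7.4 at 37 °C. Preincubated 10 min at 37 °C with compound. Uptake started with [3H]NE 100–300 nM, [3H]DA 50–300 nM or [3H]5-HT 100–200 nM, incubated 3 min (DA) or 6–10 min (NE, 5-HT). Blanks held on ice. Filtered, counted by scintillation.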

Rattus norvegicus = species on record: Rattus norvegicus; assay: Ability to inhibit the uptake of tritiated dopamine (DA) 1 uM concentration; format: functional
How it was run: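 Rat brain synaptosomal [3H]dopamine uptake: striatal P2 fraction, test compound at 1.00 μM. Preincubated at 37 °C, then 50–300 nM [3H]DA for 3 min. Blanks on ice. Filtration and scintillation counting; percent inhibition of control uptake.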

[12] = target: Sodium-dependent serotonin transporter (Rattus norvegicus) (UniProt P31652); assay: Ability to inhibit the uptake of [3H]- serotonin(5-HT) 0.1 uM concentration at rat brain synaptosomes; format: functional, subcellular; how it was run: as §4
Sequence of Sodium-dependent serotonin transporter (Rattus norvegicus) (P31652 whole entry): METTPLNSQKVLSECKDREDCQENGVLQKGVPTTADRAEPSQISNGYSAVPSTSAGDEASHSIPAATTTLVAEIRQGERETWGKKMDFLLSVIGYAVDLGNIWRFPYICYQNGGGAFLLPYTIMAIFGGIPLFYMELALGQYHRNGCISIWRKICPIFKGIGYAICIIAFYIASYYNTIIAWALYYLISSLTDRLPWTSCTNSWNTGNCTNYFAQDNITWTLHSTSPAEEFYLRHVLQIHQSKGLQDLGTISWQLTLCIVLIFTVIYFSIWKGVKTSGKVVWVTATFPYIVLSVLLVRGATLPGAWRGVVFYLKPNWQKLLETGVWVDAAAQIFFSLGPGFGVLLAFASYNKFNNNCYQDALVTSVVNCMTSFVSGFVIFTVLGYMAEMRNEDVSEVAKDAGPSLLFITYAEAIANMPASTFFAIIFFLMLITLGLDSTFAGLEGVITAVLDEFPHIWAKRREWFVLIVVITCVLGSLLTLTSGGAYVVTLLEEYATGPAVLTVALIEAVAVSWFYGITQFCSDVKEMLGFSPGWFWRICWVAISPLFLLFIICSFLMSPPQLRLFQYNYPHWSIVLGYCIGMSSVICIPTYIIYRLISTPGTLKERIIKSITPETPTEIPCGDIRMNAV

[13] = target: T1, Adrenergic receptor alpha-1 (Rattus norvegicus, UniProt P15823+P23944+P43140); assay: Binding affinity towards alpha-1 adrenergic receptor; format: protein assay
T1 sequence (P15823 whole entry): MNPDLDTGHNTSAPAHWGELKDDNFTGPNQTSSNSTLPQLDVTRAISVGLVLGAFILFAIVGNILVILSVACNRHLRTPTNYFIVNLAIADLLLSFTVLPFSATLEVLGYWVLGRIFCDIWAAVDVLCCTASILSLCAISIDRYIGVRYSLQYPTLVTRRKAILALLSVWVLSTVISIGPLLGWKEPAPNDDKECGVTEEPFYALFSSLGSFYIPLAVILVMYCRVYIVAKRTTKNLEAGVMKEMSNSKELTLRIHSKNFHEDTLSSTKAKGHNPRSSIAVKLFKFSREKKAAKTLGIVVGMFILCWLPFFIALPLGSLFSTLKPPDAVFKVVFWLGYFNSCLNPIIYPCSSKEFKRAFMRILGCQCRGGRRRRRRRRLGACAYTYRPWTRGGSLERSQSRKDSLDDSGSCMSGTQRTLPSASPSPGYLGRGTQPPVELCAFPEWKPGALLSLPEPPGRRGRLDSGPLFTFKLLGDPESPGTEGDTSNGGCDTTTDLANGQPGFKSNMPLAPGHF
T1 sequence (P23944 whole entry): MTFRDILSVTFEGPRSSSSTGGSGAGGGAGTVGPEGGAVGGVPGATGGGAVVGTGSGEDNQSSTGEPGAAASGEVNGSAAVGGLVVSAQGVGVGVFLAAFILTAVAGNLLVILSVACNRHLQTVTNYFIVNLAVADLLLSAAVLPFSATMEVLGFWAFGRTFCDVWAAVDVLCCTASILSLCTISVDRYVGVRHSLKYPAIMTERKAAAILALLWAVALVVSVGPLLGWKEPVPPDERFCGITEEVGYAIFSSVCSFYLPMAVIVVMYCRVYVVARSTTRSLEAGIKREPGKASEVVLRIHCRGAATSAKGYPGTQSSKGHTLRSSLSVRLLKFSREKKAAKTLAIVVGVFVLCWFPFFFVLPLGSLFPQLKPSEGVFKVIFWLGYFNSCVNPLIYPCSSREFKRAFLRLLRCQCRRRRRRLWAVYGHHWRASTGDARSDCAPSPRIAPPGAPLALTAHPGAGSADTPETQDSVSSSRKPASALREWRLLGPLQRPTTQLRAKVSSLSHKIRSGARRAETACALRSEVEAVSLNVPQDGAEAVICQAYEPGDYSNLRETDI
T1 sequence (P43140 whole entry): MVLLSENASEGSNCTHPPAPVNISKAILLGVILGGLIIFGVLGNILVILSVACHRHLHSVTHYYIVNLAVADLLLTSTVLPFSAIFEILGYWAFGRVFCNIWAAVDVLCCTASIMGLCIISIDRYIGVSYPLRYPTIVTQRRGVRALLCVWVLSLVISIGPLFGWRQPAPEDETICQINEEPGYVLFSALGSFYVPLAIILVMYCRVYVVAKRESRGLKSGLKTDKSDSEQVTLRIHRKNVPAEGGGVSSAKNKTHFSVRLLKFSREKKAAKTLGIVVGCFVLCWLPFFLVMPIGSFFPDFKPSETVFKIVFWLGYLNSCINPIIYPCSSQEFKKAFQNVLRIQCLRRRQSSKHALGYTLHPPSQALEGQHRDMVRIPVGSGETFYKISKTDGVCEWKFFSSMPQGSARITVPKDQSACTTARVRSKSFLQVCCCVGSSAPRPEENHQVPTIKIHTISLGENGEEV

[14] = target: Serotonin 1 (5-HT1) receptor (Rattus norvegicus, UniProt P28564+P30940+P19327+P28565); assay: Binding affinity towards serotonin S1 receptor; format: protein assay; how it was run: as §2
D(1A) dopamine receptor = D(1A) dopamine receptor (Rattus norvegicus, UniProt P18901); assay: Binding affinity towards Dopamine receptor D1
Sequence of D(1A) dopamine receptor (P18901 whole entry): as the sequence (P18901 whole entry) above

Mus musculus [15] = species on record: Mus musculus; assay: Gross behavioral effects ascertained in mice; S indicates significant stimulant properties.; format: functional, organism-based; how it was run: as §3
Mus musculus [16] = species on record: Mus musculus; assay: Gross behavioral effects ascertained in mice; D indicates significant depressant properties.; format: functional, organism-based
How it was run: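 Male Swiss Webster albino mice, 18–24 g, three per dose, given ip 1, 3, 10, 30, 100 and 300 mg/kg. Gross behaviour observed and held 4 days. Estimated LD50 range from lethality count on day 4. Scored as weak stimulant/depressant, significant stimulant, significant depressant or overt convulsant.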

[17] = target: Sodium-dependent serotonin transporter (Rattus norvegicus) (UniProt P31652); assay: Inhibition of tritiated serotonin(5-HT) uptake at 0.1 uM concentration; format: functional; how it was run: as §4
D(2) dopamine receptor = D(2) dopamine receptor (Rattus norvegicus, UniProt P61169); assay: Binding affinity towards Dopamine receptor D2
Sequence of D(2) dopamine receptor (P61169 whole entry): as the sequence (P61169 whole entry) above

[18] = target: Serotonin 2 (5-HT2) receptor (Rattus norvegicus, UniProt P30994+P08909+P14842); assay: Binding affinity towards 5-hydroxytryptamine 2 receptor; format: protein assay

**Q.** Which results are given for `Fc1ccc([C@@H]2CN3CCC[C@@H]3c3ccccc32)cc1`?
**A.** ED50 (Mus musculus [1]): ~0.2 mg/kg; Ki [2]: 1.4 nM; inhibition [3]: 56%; behavior (Mus musculus [4]): Partial stimulant; ED50 (Mus musculus [5]): ~0.2 mg/kg

**Q.** `COc1cccc([C@@H]2CN3CCC[C@@H]3c3ccccc32)c1` was tested. Which Ki [6] did it give?
**A.** 15.8 nM

**Q.** And the ED50 (Mus musculus [1])?
**A.** 0.07 mg/kg

**Q.** What about the Ki [2] of the same compound?
**A.** 0.65 nM

**Q.** What about the inhibition [3] of the same compound?
**A.** 40%

**Q.** And the behavior (Mus musculus [4])?
**A.** Partial stimulant

**Q.** And the inhibition [7]?
**A.** 87%

**Q.** What about the inhibition [8] of the same compound?
**A.** 27%

**Q.** And the inhibition [9]?
**A.** 37%

**Q.** And the inhibition [10]?
**A.** 1%

**Q.** And the ED50 (Mus musculus [5])?
**A.** ~0.2 mg/kg

**Q.** For `Br.C[C@@]1(c2ccccc2)CN2CCC[C@H]2c2ccccc21`, which ED50 (Mus musculus [1]) is on record?
**A.** 16.2 mg/kg

**Q.** And the inhibition [11]?
**A.** 19%

**Q.** What about the Inhibition (Rattus norvegicus) of the same compound?
**A.** 50%

**Q.** And the behavior (Mus musculus [4])?
**A.** Weak

**Q.** What about the inhibition [12] of the same compound?
**A.** 14%

**Q.** What about the ED50 (Mus musculus [5]) of the same compound?
**A.** 22.5 mg/kg

**Q.** How did the Ki [6] turn out when `Br.Clc1ccccc1[C@@H]1CN2CCC[C@@H]2c2ccccc21` (stereo in doubt; (+)-24b) was run?
**A.** 17.5 nM

**Q.** And the Ki [13]?
**A.** 150 nM

**Q.** And the Ki [14]?
**A.** 9200 nM

**Q.** For `Br.Oc1ccc([C@@H]2CN3CCC[C@@H]3c3ccccc32)cc1O`, which Ki [6] is on record?
**A.** 10.1 nM

**Q.** And the ED50 (Mus musculus [1])?
**A.** 0.11 mg/kg

**Q.** And the Ki [2]?
**A.** 0.81 nM

**Q.** And the Ki [13]?
**A.** 675 nM

**Q.** And the Ki (D(1A) dopamine receptor)?
**A.** > 1000 nM

**Q.** What about the inhibition [8] of the same compound?
**A.** 5%

**Q.** And the inhibition [9]?
**A.** 26%

**Q.** What about the inhibition [10] of the same compound?
**A.** 0%

**Q.** What about the behavior (Mus musculus [15]) of the same compound?
**A.** Stimulant

**Q.** What about the ED50 (Mus musculus [5]) of the same compound?
**A.** 0.19 mg/kg

**Q.** With `Br.COc1ccc2c(c1)[C@@H]1CCCN1C[C@H]2c1ccccc1` as the compound, how does the Ki [6] read?
**A.** 38.9 nM

**Q.** What about the ED50 (Mus musculus [1]) of the same compound?
**A.** 8 mg/kg

**Q.** What about the Ki [2] of the same compound?
**A.** 20.9 nM

**Q.** And the behavior (Mus musculus [16])?
**A.** Significant depressant

**Q.** And the inhibition [17]?
**A.** 21%

**Q.** What about the ED50 (Mus musculus [5]) of the same compound?
**A.** ~40 mg/kg

**Q.** Which results are given for `CSc1ccc([C@@H]2CN3CCC[C@@H]3c3ccccc32)cc1` (stereo in doubt; (+)-48b)?
**A.** Ki (D(2) dopamine receptor): 1030 nM; Ki [18]: 142 nM; Ki [13]: 274 nM

**Q.** What does the source list for `Br.c1ccc([C@H]2Cc3ccccc3[C@@H]3CCCN23)cc1`?
**A.** ED50 (Mus musculus [1]): ~3 mg/kg; inhibition [11]: 11%; Inhibition (Rattus norvegicus): 36%; behavior (Mus musculus [4]): Weak; inhibition [12]: -9%; ED50 (Mus musculus [5]): ~30 mg/kg
